Experiments:
[1] = target: T1, full-length DnaG (Bacillus subtilis, UniProt P05096); format: biochemical
T1 sequence (P05096 1-603): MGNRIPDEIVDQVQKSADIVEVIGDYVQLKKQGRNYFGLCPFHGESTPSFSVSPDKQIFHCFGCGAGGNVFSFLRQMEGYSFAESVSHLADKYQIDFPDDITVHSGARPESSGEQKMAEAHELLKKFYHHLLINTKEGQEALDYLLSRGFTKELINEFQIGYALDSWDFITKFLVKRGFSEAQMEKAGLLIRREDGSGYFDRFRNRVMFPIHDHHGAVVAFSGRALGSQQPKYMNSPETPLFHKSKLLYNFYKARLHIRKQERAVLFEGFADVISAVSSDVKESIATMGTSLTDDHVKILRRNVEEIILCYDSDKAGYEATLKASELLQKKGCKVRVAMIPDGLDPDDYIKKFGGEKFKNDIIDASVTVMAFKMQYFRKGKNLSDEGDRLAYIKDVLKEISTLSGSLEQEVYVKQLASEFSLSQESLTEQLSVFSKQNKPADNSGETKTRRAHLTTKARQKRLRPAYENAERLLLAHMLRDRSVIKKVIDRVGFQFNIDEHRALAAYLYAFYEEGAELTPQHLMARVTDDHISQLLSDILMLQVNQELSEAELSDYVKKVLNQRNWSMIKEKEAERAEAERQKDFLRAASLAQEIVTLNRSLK
Outline: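 Full-length His-tagged DnaG, Ni-affinity purified, at 100 nM was added last to 500 nM ssDNA template with 0.4 mM ATP, CTP, UTP and GTP at 0, 12.5, 25, 50, 100, 200 or 400 μM, preincubated ± inhibitor. Buffer: 50 mM Tris pH 7.5 with Mg2+, Mn2+, Ca2+ and 10 mM DTT. Incubated 37°C, 30 min; heteroduplex dye fluorescence read at four time points. V0 per enzyme; Ki fitted to competitive/uncompetitive/noncompetitive/mixed models; n≥3.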

[2] = target: DnaG(ZBD+RPD) (Bacillus subtilis, UniProt P05096); format: biochemical
Outline: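 His-tagged DnaGΔ440-603 (ZBD+RPD), expressed in BL21(DE3) cells and Ni-affinity purified, used at 200 nM. Template (500 nM ssDNA) and NTPs (0.4 mM ATP, CTP, UTP; GTP 0–400 μM) briefly preincubated ± inhibitor before enzyme. Buffer: 50 mM Tris pH 7.5, 10 mM Mg acetate, 5 mM MnCl2, 5 mM CaCl2. Ran at 37°C. Dye read at 5, 10, 20 and 30 min (ex 485/em 528 nm). V0 was normalised to enzyme, and Ki came from inhibition-model fits; n≥3.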

SMILES	Ki [1] [µM]	Ki [2] [µM]
Nc1nc2c(ncn2[C@@H]2O[C@H](COP(=O)(O)OP(=O)(O)O)[C@@H](OP(=O)(O)OP(=O)(O)O)[C@H]2O)c(=O)[nH]1 [ppGpp]	777 ± 110	–
Nc1nc2c(ncn2[C@@H]2O[C@H](COP(=O)(O)OP(=O)(O)OP(=O)(O)O)[C@@H](OP(=O)(O)OP(=O)(O)O)[C@H]2O)c(=O)[nH]1 [pppGpp]	163 ± 37	115 ± 17.8

Reference: article PMC8453095 (Journal of molecular biology, 2021)
